Experimental findings from ChEMBL document CHEMBL4431317, “Allosteric Inhibition of SHP2: Identification of a Potent, Selective, and Orally Efficacious Phosphatase Inhibitor” (J Med Chem, 2016) are described below.

The target in data set [1] is T1, Tyrosine-protein phosphatase non-receptor type 11 (Homo sapiens, UniProt Q06124).
T1 sequence (Q06124 whole entry): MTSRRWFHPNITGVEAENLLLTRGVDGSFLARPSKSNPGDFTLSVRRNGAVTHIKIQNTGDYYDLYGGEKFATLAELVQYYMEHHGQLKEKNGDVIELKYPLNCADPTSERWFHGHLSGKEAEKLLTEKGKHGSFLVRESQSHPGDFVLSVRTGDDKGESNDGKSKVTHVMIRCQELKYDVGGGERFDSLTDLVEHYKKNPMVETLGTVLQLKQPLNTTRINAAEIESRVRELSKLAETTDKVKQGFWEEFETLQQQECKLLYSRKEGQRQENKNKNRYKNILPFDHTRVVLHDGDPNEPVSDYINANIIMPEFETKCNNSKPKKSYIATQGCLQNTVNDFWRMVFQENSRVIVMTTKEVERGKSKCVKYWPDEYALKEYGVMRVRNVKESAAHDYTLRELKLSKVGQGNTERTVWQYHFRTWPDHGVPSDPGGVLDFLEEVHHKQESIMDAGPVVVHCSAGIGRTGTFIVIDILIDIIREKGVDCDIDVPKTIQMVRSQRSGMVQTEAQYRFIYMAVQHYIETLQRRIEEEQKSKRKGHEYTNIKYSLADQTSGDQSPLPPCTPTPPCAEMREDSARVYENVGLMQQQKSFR
Briefly: Inhibition of human 6his-tagged SHP2 (2 to 593 residues) expressed in Escherichia coli BL21 Star (DE3) cells preincubated with IRS1_pY1172(dPEG8)pY1222 for 30 to 60 mins followed by addition of DiFMUP measured after 30 mins by fluorescence analysis.

The subject of data set [2] is KYSE-520 cell line. As to the kind of experiment: Antitumor activity against human KYSE520 cells xenografted in immunocompromised nude mouse assessed as tumor stasis at 80 mg/kg administered qd through oral gavage relative to vehicle control. The format is functional, organism-based. In a few lines:
(§1)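 Female nude mice inoculated subcutaneously with 3 x 10^6 parental KYSE-520 cells in 50% phenol red-free matrigel in HBSS. Tumors calipered twice weekly in two dimensions. At roughly 200 mm3, mice randomized to vehicle, test compound (10, 30 or 100 mg/kg qd) or erlotinib (80 mg/kg qd), all by oral gavage. Growth compared with vehicle group.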
In general terms: In xenograft studies the graft and the host belong to different species.

Data set [3] has as its target T2, Tyrosine-protein phosphatase non-receptor type 11 (Homo sapiens) (UniProt Q06124).
T2 sequence (whole entry): T1 sequence (Q06124 whole entry)
As to the kind of experiment: Inhibition of human 6his-tagged SHP2 (1 to 525 residues) expressed in Escherichia coli BL21 Star (DE3) cells assessed as change in melting temperature at 100 uM by SYPRO orange dye based differential scanning fluorometry. In a few lines:
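Thermal shift with SHP2 1-525 construct at 100 µg/mL, 5× SYPRO Orange, 100 mM Bis-Tris pH 6.5, 100 mM NaCl, 0.25 mM TCEP, 5% DMSO; compound at 100 µM final. Ramp 25–75 °C in 0.5 °C steps, ex 465/em 580 nm. Tm as transition midpoint by semi-parametric fit; ΔTm against mean of 32 DMSO-only apo controls per plate.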
On the technique in general: In DSF a fluorescence change marks the thermal transition of the protein.

The target of data set [4] is T1, Tyrosine-protein phosphatase non-receptor type 11. As to the kind of experiment: Inhibition of human SHP2 PTP domain (237 to 529 residues) by fluorescence analysis.
The nature of data set [5]: Drug uptake in plasma of immunocompromised nude mouse xenografted with human KYSE520 cells administered qd via oral gavage. The format is ADME. The settings on record: in the assay text read “administered as a single dose via” for “administered qd via”. In a few lines:
(§2)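 Female nude mice bearing subcutaneous KYSE-520 xenografts (3 x 10^6 cells in 50% matrigel/HBSS) received a single oral gavage dose of vehicle or compound (30 or 100 mg/kg) once tumors reached roughly 500 mm3. Euthanized at set time points; plasma harvested for drug levels and xenograft fragments for p-ERK.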

Data set [6] is described as follows: Solubility of the compound at pH 6.8. The format is physicochemical. The following applies: buffer.
Data set [7] in a line: Apparent permeability across apical to basolateral side in human Caco2 cells. The settings on record: Caco-2. The class given is ADME, cell-based.
Data set [8] can be described thus: AUC in C57BL/6 mouse at 5 mg/kg, po by LC-MS/MS analysis. The format is ADME, organism-based. The following applies: in vivo. In a few lines: (§3)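 Male C57BL/6 mice dosed orally at 5 mg/kg. Whole blood taken by tail transection at 0.25, 0.5, 1, 2, 4 and 7 h into EDTA. Plasma stored at -20 °C, precipitated with acetonitrile containing internal standard. PK parameters from noncompartmental analysis; AUClast by linear trapezoidal rule. %F = (AUCinf,po/AUCinf,iv)×(Dose iv/Dose po), with IV reference at 1 mg/kg via tail vein. Results given as mean.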

Data set [9] is described as follows: Oral bioavailability in C57BL/6 mouse at 5 mg/kg by LC-MS/MS analysis. The settings on record: in vivo. The format is ADME, organism-based. In a few lines: as §3
For the next data set, the system named is Mus musculus. As to the kind of experiment: In vivo inhibition of ERK phosphorylation in human KYSE520 cells xenografted in immunocompromised nude mouse at 30 and 100 mg/kg administered qd through oral gavage. The class given is functional, organism-based. The following applies: in the assay text read “administered as a single dose through” for “administered qd through”. In a few lines: as §2

For data set [10], the system named is KYSE-520 cell line. Briefly: Antitumor activity against human KYSE520 cells xenografted in immunocompromised nude mouse assessed as tumor growth inhibition at 10 mg/kg administered qd through oral gavage relative to vehicle control. The format is functional. In a few lines:
as §1

Data set [11] deals with KYSE-520 cell line. As to the kind of experiment: Antitumor activity against human KYSE520 cells xenografted in immunocompromised nude mouse assessed as tumor growth inhibition at 30 mg/kg administered qd through oral gavage relative to vehicle control. The class given is functional. In a few lines: as §1
The test system of data set [12] is KYSE-520 cell line. Briefly: Antitumor activity against human KYSE520 cells xenografted in immunocompromised nude mouse assessed as tumor growth at 100 mg/kg administered qd through oral gavage relative to vehicle control. The class given is functional. In a few lines: as §1

SMILES strings stand for the structures. Calls of active or inactive are those of the source. The calls are words filed in the database; no cut-off is given here.

In turn, `Nc1nc(N2CCC(N)CC2)ncc1-c1cccc(Cl)c1Cl` yielded a half-inhibitory concentration (IC50) in data set [1] of 1.3 µM.
Turning to `C#Cc1cccc(Nc2ncnc3cc(OCCOC)c(OCCOC)cc23)c1`, in the data set with KYSE-520 cell line [2], the outcome was Active.
`C[C@@H]1CN(c2ncc(-c3cccc(Cl)c3)c(N)n2)C[C@H](C)N1` had an IC50 in data set [1] of 99 µM.
On to `C[C@@H]1CN(c2ncc(-c3cccc(Cl)c3Cl)c(N)n2)C[C@H](C)N1`, for which, in data set [3], the ΔTm was in the range of 3 to 3.02 °C. This molecule also came in with a 50% inhibitory concentration (IC50) in data set [4] greater than 100 µM.
In [1], `Cc1cccc(-c2cnc(N3C[C@@H](C)N[C@@H](C)C3)nc2N)c1C` showed a half-maximal inhibitory concentration (IC50) greater than 100 µM.
`CC1(N)CCN(c2cnc(-c3cccc(Cl)c3Cl)c(N)n2)CC1`: the Drug uptake entry in [5] is “Dose-dependent effect”. This molecule had a solubility in data set [6] greater than 500 µM. In [7], the apparent permeability from apical to basolateral (Papp A→B) was 13.2 ×10⁻⁶ cm/s. In data set [8], this molecule displayed an AUC of 565 µM·h. In data set [9], this molecule gave a bioavailability of 46%. Besides, in the data set on Mus musculus, the inhibition result is “Active”. Also, the figures for the inhibition of tumour growth (TGI) in the data set with KYSE-520 cell line [10] and in the data set on KYSE-520 cell line [11] were 19% and 61%, respectively. For the same molecule, in the data set on KYSE-520 cell line [12], the T/C was found to be 3%.
Regarding `CNc1nc(N2CCC(C)(N)CC2)cnc1-c1cccc(Cl)c1Cl`, the 50% inhibitory concentration (IC50) in data set [1] was found to be 22 µM.
Take `C[C@@H]1CN(c2ncc(-c3ccc(Cl)c(Cl)c3)c(N)n2)C[C@H](C)N1`: the IC50 in data set [1] came to 54 µM.
The molecule `CN(C)C1CCN(c2ncc(-c3cccc(Cl)c3Cl)c(N)n2)CC1` displayed a concentration for half-maximal inhibition (IC50) in data set [1] of 6.5 µM. This IC50 is about 8.3-fold lower than that of the molecule before.

As a reminder, the IC50 is the concentration at which inhibition is half-maximal. High values mean weaker potency, low ones greater potency. The ΔTm is the change in melting temperature against a reference sample. The term solubility denotes the dissolved amount per volume that the medium holds. Read a low solubility as little dissolved substance. One may read the Papp A→B as how fast a substance crosses the layer from the apical side. The term AUC denotes concentration integrated over time. Usually bioavailability stands for the share of a dose that reaches the circulation, judged against a reference dose that is usually intravenous. What is called TGI is the reduction of tumour growth relative to the control group. A word on the T/C: it is the result in the treated group divided by that in the control group, in per cent.
